Data set [1] has as its target T1, Histone-lysine N-methyltransferase EHMT2 (Homo sapiens) (UniProt Q96KQ7).
T1 sequence (whole entry): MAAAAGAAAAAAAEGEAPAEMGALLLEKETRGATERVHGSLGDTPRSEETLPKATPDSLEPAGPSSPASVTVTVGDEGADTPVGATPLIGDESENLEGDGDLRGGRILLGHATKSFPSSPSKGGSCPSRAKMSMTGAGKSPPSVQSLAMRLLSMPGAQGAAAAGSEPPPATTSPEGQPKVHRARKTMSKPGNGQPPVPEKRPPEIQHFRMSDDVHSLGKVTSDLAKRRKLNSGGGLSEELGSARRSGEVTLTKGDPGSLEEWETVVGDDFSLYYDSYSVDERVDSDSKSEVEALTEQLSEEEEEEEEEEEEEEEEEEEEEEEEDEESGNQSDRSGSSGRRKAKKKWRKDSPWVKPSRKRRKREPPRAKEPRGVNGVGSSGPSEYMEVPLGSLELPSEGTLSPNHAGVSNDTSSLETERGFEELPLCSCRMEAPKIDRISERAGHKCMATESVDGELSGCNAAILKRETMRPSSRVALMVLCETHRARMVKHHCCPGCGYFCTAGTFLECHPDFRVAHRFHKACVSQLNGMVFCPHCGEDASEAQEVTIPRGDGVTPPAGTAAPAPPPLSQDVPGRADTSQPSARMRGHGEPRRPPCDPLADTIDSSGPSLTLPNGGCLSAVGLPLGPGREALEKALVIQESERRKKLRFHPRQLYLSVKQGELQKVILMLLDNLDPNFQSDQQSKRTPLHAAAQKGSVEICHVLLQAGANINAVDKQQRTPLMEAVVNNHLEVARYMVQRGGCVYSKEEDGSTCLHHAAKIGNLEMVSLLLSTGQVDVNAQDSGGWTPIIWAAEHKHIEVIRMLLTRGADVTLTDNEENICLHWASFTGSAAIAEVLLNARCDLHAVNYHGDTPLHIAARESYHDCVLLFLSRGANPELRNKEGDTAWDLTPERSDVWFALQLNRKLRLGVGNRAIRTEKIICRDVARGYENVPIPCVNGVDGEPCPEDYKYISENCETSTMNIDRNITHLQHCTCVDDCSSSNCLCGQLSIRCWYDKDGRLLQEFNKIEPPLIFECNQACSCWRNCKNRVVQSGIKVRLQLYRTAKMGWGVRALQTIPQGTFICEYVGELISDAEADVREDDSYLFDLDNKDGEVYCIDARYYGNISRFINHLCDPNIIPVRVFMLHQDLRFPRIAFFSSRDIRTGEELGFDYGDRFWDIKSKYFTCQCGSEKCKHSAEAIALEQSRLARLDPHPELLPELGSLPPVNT
Description: Inhibition of recombinant human G9a at 25 uM using biotinylated-Histone H3 peptide (1 to 21 residues) after 30 mins by AlphaLISA assay relative to control. Summed up: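 G9a AlphaLISA at fixed 10 or 25 μM compound: human recombinant G9a 1 nM, 30 min preincubation, then biotinylated H3(1–21) 100 nM plus SAM 15 μM for 30 min at room temperature, pH 8.8 Tris buffer with 0.01% Tween-20; anti-H3K9me2 acceptor and streptavidin donor beads; percent of DMSO control.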

The nature of data set [2]: Cytotoxicity against human U343MG cells assessed as reduction in cell viability up to 5 uM after 72 hrs by MTT assay. The format is cell-based. A digest of the protocol: (§1)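 MCF-7, MDA-MB-231 and U-343 cells exposed 24, 48 and 72 h to 0.05, 0.5, 5 and 50 μM compound; viability by MTT reduction to formazan versus vehicle; mean ± SD of at least three independent experiments.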
On the technique in general: Tetrazolium assays rely on reduction of a dye to a coloured formazan, in cell work by metabolically active cells.

Data set [3] concerns the target T1, Histone-lysine N-methyltransferase EHMT2 (Homo sapiens).
Data set [4] concerns the target Histone acetyltransferase p300 (Homo sapiens) (UniProt Q09472). Description: Inhibition of recombinant human P300 at 10 to 25 uM using biotinylated-Histone H4 peptide (1 to 21 residues) as substrate preincubated for 30 mins followed by substrate addition and measured after 60 mins in presence of SAM by AlphaLISA assay relative to control. A general note: In Alpha technology, singlet oxygen from a donor bead excites a nearby acceptor bead.

For another data set, the system named is MCF7. Description: Cytotoxicity against human MCF7 cells assessed as reduction in cell viability at 0.05 to 50 uM after 24 hrs by MTT assay. It is filed as cell-based. Particulars: mcf7, 24 h. A digest of the protocol: as §1
A short description of data set [5]: Apparent permeability of the compound after 24 hrs by BBB-PAMPA. It is filed as ADME.
Data set [6] has as its target T2, Histone-lysine N-methyltransferase EHMT2 (Homo sapiens, UniProt Q96KQ7).
T2 sequence (Q96KQ7 whole entry): T1 sequence (whole entry)
Description: Non-competitive inhibition of recombinant human G9a using biotinylated-Histone H3 peptide (1 to 21 residues) as substrate after 30 mins in presence of varying concentration of SAM by Lineweaver-Burk plot analysis.

Calls of active or inactive are those of the source. The rule behind the calls is not given here.

Histone acetyltransferase p300 (Homo sapiens), sequence (Q09472 whole entry, the tested form may be a part): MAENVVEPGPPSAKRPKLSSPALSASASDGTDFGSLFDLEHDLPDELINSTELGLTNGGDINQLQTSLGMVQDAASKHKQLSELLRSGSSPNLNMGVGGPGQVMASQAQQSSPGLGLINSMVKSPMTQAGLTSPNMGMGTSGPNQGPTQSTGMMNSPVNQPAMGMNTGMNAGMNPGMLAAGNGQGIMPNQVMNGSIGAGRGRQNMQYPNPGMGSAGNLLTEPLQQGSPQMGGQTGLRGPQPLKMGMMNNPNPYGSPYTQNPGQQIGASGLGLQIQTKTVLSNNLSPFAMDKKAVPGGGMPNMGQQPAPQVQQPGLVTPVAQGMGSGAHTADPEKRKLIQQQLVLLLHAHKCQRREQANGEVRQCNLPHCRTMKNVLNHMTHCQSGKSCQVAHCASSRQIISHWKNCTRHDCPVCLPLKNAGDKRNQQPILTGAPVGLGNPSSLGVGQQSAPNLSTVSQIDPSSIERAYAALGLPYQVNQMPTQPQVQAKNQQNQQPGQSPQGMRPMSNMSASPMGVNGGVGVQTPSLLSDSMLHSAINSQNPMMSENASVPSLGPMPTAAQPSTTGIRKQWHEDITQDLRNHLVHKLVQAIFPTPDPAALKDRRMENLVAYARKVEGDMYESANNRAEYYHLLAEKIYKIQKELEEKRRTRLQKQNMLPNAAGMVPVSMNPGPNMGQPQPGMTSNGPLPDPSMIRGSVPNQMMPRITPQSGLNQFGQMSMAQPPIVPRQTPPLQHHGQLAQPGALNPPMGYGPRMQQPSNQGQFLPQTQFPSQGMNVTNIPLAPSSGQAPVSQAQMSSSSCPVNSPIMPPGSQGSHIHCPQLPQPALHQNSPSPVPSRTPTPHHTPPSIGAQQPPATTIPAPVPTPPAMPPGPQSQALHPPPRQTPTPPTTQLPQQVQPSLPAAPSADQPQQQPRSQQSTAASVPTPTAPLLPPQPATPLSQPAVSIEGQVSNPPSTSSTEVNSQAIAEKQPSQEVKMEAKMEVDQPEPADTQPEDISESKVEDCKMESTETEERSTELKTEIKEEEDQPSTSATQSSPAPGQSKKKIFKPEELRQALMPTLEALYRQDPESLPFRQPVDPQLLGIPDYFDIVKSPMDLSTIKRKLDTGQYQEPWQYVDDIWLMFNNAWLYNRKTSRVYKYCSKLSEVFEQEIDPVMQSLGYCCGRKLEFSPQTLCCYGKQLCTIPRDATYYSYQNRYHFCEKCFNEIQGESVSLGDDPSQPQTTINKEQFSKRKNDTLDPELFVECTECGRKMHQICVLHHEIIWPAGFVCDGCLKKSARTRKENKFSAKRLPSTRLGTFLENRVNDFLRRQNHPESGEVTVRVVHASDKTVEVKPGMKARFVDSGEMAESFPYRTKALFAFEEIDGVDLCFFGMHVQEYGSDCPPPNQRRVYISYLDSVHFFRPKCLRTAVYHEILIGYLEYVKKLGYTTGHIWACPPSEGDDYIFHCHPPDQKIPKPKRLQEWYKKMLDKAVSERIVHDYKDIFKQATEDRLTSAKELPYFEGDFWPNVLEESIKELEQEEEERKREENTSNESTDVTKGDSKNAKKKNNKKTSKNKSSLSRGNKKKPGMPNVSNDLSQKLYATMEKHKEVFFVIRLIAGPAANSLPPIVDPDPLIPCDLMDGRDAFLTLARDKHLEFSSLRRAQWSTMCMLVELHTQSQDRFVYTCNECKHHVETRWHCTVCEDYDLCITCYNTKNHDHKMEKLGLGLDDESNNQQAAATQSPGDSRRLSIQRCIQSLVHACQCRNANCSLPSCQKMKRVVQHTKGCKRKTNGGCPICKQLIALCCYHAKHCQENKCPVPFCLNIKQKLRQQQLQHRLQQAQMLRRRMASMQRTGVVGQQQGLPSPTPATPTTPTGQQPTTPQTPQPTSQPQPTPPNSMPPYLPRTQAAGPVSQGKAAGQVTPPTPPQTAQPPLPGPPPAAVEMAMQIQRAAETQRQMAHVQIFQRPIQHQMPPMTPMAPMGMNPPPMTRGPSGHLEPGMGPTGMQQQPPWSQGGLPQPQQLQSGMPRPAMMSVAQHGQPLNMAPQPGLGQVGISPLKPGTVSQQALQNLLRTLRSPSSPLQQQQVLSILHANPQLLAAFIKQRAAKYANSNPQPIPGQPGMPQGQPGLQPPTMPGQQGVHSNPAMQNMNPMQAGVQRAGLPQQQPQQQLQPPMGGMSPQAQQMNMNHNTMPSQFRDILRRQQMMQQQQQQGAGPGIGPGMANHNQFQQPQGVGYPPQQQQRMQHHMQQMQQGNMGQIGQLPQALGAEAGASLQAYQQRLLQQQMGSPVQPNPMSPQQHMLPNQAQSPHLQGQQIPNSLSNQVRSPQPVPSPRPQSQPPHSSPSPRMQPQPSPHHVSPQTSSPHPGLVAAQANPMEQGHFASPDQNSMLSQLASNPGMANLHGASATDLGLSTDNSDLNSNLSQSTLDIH

The term inhibition denotes how much of the control response was suppressed. What is called Ki is a measure of affinity in units of concentration, obtained from inhibition or displacement. For `COc1cc2c(cc1OCCCN1CCCC1)N=C(C1CCCCC1)CN=C2NC1CCN(C(C)C)CC1`, the inhibition in data set [1] amounted to 98%. In addition, the Activity entry (in data set [2]; with MCF7) was “Non-Toxic” in each case. For the same compound, the Ka in data set [3] was determined as 550. For the same compound, the inhibition entry in data set [4] was “inactive”. Also, the Papp in data set [5] came out at 2.3 ×10⁻⁷ cm/s. Further, in data set [6], the Ki came to 3.6 nM.

For the origin of these results see ChEMBL document CHEMBL4400539, “Discovery of a Novel Chemotype of Histone Lysine Methyltransferase EHMT1/2 (GLP/G9a) Inhibitors: Rational Design, Synthesis, Biological Evaluation, and Co-crystal Structure” (J Med Chem, 2019).
